Results: ChEMBL document CHEMBL1156229, “Pharmacophore development and application toward the identification of novel, small-molecule autotaxin inhibitors” (J Med Chem, 2010)
pIC50, pKi: −log10 of the molar value.

What was measured:
Autotaxin [1] = molecular target: T1, Autotaxin (Homo sapiens, UniProt Q13822); experiment: Inhibition of human recombinant C-terminal FLAG-tagged autotaxin expressed in baculovirus-infected Sf9 cells assessed as FS-3 hydrolysis at 10 uM relative to control
Procedure, shortened: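 Single-dose screen: inhibitor 10 μM final, purified recombinant human ATX 8.3 nM, FS-3 1 μM, fatty acid free BSA 30 μM in Tris pH 8 buffer (1 mM MgCl2, 1 mM CaCl2, 3 mM KCl, 140 mM NaCl), 37 °C. Fluorescence (ex 485/em 538) read every 2 min; percent activity vs vehicle after no-ATX subtraction at 1 h; mean ± SD of three wells.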

Autotaxin [2] = molecular target: T1, Autotaxin; experiment: Inhibition of human recombinant C-terminal FLAG-tagged autotaxin expressed in baculovirus-infected Sf9 cells assessed as FS-3 hydrolysis
Procedure, shortened: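 Dose response: final inhibitor 30, 10, 3, 1, 0.3, 0.1, 0.03 μM, plus 0.01 and 0.003 μM for some compounds; purified human ATX 8.3 nM, 1 μM FS-3, 30 μM fatty acid free BSA, Tris pH 8 buffer, 37 °C. Fluorescence ex 485/em 538 every 2 min; percent activity vs vehicle at 1 h after no-ATX background subtraction; mean of three wells.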

Autotaxin [3] = molecular target: T1, Autotaxin; experiment: Competitive inhibition of human recombinant C-terminal FLAG-tagged autotaxin expressed in baculovirus-infected Sf9 cells assessed as FS-3 hydrolysis by Michaelis-Menten method
[4] = molecular target: T2, Glycerophosphocholine cholinephosphodiesterase ENPP6 (Homo sapiens) (UniProt Q6UWR7); experiment: Inhibition of human recombinant C-terminal FLAG-tagged NPP6 expressed in baculovirus-infected Sf9 cells assessed as pNPPC hydrolysis at 10 uM relative to control
T2 sequence (whole entry): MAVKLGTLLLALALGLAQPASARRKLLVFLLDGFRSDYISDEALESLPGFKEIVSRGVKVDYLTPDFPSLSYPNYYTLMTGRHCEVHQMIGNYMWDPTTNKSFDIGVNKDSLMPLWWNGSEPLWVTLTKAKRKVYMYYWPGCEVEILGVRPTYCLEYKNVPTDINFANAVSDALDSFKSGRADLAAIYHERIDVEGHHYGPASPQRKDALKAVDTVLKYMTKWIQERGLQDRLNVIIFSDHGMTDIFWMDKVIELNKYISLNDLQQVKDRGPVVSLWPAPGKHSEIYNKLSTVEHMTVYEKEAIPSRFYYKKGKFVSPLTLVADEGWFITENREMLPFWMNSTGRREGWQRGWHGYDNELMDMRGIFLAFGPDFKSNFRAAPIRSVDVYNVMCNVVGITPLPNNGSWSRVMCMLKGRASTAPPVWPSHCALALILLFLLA
Procedure, shortened: (§1)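 Purified Sf9-expressed FLAG-tagged enzyme 8.3 nM with inhibitor 10 μM final. NPP6: pNPPC 10 μM in 100 mM Tris-HCl, 500 mM NaCl, 0.05% Triton X-100, pH 9. NPP7: pNPPC 500 μM in 50 mM Tris HCl, 150 mM NaCl, 10 mM sodium taurocholate, pH 8. 37 °C, A405 every 2 min; percent activity vs vehicle at 1 h after no-enzyme subtraction; three wells.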

[5] = molecular target: T3, Ectonucleotide pyrophosphatase/phosphodiesterase family member 7 (Homo sapiens) (UniProt Q6UWV6); experiment: Inhibition of human recombinant C-terminal FLAG-tagged NPP7 expressed in baculovirus-infected Sf9 cells assessed as pNPPC hydrolysis at 10 uM relative to control; procedure, shortened: as §1
T3 sequence (whole entry): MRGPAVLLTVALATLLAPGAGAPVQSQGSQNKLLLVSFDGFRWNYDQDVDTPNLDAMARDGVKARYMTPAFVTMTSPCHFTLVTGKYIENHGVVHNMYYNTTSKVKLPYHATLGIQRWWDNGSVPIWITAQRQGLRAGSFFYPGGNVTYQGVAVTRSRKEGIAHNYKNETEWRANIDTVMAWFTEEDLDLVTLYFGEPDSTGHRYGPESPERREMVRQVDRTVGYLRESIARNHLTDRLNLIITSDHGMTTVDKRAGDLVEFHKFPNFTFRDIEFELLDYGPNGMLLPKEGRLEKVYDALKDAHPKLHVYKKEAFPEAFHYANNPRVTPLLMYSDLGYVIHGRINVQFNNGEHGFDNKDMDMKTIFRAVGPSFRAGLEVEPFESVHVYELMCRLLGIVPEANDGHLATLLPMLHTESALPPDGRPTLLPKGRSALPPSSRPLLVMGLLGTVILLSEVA

Autotaxin [6] = molecular target: T1, Autotaxin; experiment: Inhibition of human recombinant C-terminal FLAG-tagged autotaxin expressed in baculovirus-infected Sf9 cells assessed as FS-3 hydrolysis at 1 uM; values are per cent of control
Autotaxin [7] = molecular target: T1, Autotaxin; experiment: Inhibition of human recombinant C-terminal FLAG-tagged autotaxin expressed in baculovirus-infected Sf9 cells assessed as FS-3 hydrolysis at 3 uM; values are per cent of control
Autotaxin [8] = molecular target: T1, Autotaxin; experiment: Inhibition of human recombinant C-terminal FLAG-tagged autotaxin expressed in baculovirus-infected Sf9 cells assessed as FS-3 hydrolysis at 10 uM; values are per cent of control
Autotaxin [9] = molecular target: T1, Autotaxin; experiment: Inhibition of human recombinant C-terminal FLAG-tagged autotaxin expressed in baculovirus-infected Sf9 cells assessed as FS-3 hydrolysis at 30 uM; values are per cent of control
Autotaxin [10] = molecular target: T1, Autotaxin; experiment: Inhibition of human recombinant C-terminal FLAG-tagged autotaxin expressed in baculovirus-infected Sf9 cells assessed as FS-3 hydrolysis at 0.1 uM; values are per cent of control
Autotaxin [11] = molecular target: T1, Autotaxin; experiment: Inhibition of human recombinant C-terminal FLAG-tagged autotaxin expressed in baculovirus-infected Sf9 cells assessed as FS-3 hydrolysis at 0.3 uM; values are per cent of control
Autotaxin [12] = molecular target: T1, Autotaxin; experiment: Inhibition of human recombinant C-terminal FLAG-tagged autotaxin expressed in baculovirus-infected Sf9 cells assessed as FS-3 hydrolysis at 0.01 uM; values are per cent of control
Autotaxin [13] = molecular target: T1, Autotaxin; experiment: Inhibition of human recombinant C-terminal FLAG-tagged autotaxin expressed in baculovirus-infected Sf9 cells assessed as FS-3 hydrolysis at 0.03 uM; values are per cent of control
Autotaxin [14] = molecular target: T1, Autotaxin; experiment: Inhibition of human recombinant C-terminal FLAG-tagged autotaxin expressed in baculovirus-infected Sf9 cells assessed as FS-3 hydrolysis at 0.003 uM; values are per cent of control
Autotaxin [15] = molecular target: T1, Autotaxin; experiment: Noncompetitive inhibition of human recombinant C-terminal FLAG-tagged autotaxin expressed in baculovirus-infected Sf9 cells assessed as FS-3 hydrolysis by Michaelis-Menten method

Question: For `COc1cc(-c2ccc(/N=N/c3c(S(=O)(=O)O)cc4cc(S(=O)(=O)O)cc(N)c4c3O)c(OC)c2)ccc1/N=N/c1c(S(=O)(=O)O)cc2cc(S(=O)(=O)O)cc(N)c2c1O`, which inhibition (Autotaxin [1]) is on record?
Answer: 93%

Question: And the pIC50 (Autotaxin [2])?
Answer: 6.43

Question: What about the pKi (Autotaxin [3]) of the same compound?
Answer: 6.57

Question: What about the inhibition [4] of the same compound?
Answer: -3%

Question: And the inhibition [5]?
Answer: -1%

Question: What about the residual activity (Autotaxin [6]) of the same compound?
Answer: 26%

Question: What about the residual activity (Autotaxin [7]) of the same compound?
Answer: 14.1%

Question: What about the residual activity (Autotaxin [8]) of the same compound?
Answer: 6%

Question: And the residual activity (Autotaxin [9])?
Answer: 2.68%

Question: What about the residual activity (Autotaxin [10]) of the same compound?
Answer: 72%

Question: What about the residual activity (Autotaxin [11]) of the same compound?
Answer: 52.9%

Question: What about the residual activity (Autotaxin [12]) of the same compound?
Answer: 93.9%

Question: What about the residual activity (Autotaxin [13]) of the same compound?
Answer: 86.2%

Question: What about the residual activity (Autotaxin [14]) of the same compound?
Answer: 97.5%

Question: Which results are given for `Cc1cc(-c2ccc(/N=N/c3ccc4c(S(=O)(=O)O)cc(S(=O)(=O)O)c(N)c4c3O)c(C)c2)ccc1/N=N/c1ccc2c(S(=O)(=O)O)cc(S(=O)(=O)O)c(N)c2c1O` [EVANS BLUE]?
Answer: inhibition (Autotaxin [1]): 64%; pIC50 (Autotaxin [2]): 6.04; pKi (Autotaxin [3]): 6.08; inhibition [4]: -2%; inhibition [5]: -2%; residual activity (Autotaxin [6]): 47.9%; residual activity (Autotaxin [7]): 35.8%; residual activity (Autotaxin [8]): 26.2%; residual activity (Autotaxin [9]): 13.3%; residual activity (Autotaxin [10]): 82.3%; residual activity (Autotaxin [11]): 60.9%; residual activity (Autotaxin [12]): 96%; residual activity (Autotaxin [13]): 89.6%; residual activity (Autotaxin [14]): 95.8%

Question: For `Nc1c(/N=N/c2ccc(-c3ccc(/N=N/c4cc(S(=O)(=O)O)c5ccccc5c4N)cc3)cc2)cc(S(=O)(=O)O)c2ccccc12` [CONGO RED], which inhibition (Autotaxin [1]) is on record?
Answer: 82%

Question: And the pIC50 (Autotaxin [2])?
Answer: 5.88

Question: And the pKi (Autotaxin [15])?
Answer: 5.72

Question: What about the inhibition [4] of the same compound?
Answer: -3%

Question: And the inhibition [5]?
Answer: 2%

Question: And the residual activity (Autotaxin [6])?
Answer: 54.9%

Question: And the residual activity (Autotaxin [7])?
Answer: 36.7%

Question: What about the residual activity (Autotaxin [8]) of the same compound?
Answer: 14.6%

Question: And the residual activity (Autotaxin [9])?
Answer: 5.29%

Question: And the residual activity (Autotaxin [10])?
Answer: 91.2%

Question: And the residual activity (Autotaxin [11])?
Answer: 77.3%

Question: And the residual activity (Autotaxin [12])?
Answer: 99.8%

Question: What about the residual activity (Autotaxin [13]) of the same compound?
Answer: 94.6%

Question: And the residual activity (Autotaxin [14])?
Answer: 99.9%
